Results: EPA's CvTdb concentration-time database

Test system: human
Test: concentration in expired air after dosing; negative times count back from the end of exposure
Settings: dosed: vinyl chloride, 2.5 ppm, inhalation
How it was run: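 A PubMed search, classifier screening and manual review identified published in vivo toxicokinetic studies, which together with two structured collections supplied concentration-versus-time and amount-versus-time points. Points were mostly digitised from plot screenshots with WebPlotDigitizer, otherwise copied from tables. Dose, route, subject details and medium were hand-curated from each paper, and sampling and analytical methods are those of the sources, often unreported.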

C=CCl [vinyl chloride]
concentration in expired air [ppm]
Settings	duration: 0.25 hr	duration: 0.5 hr
2 s	1.88	–
4 min	0.0581	–
31 s	0.564	–
60 s	–	0.375
64 s	0.271	–
121 s	0.13	0.217
179 s	–	0.198
180 s	0.118	–
237 s	–	0.156
298 s	–	0.145
299 s	0.0432	–

concentration in expired air [ppm], during exposure
Settings	duration: 0.25 hr	duration: 0.5 hr
-299 s	1.81	–
-298 s	–	1.63
-241 s	–	1.74
-238 s	1.84	–
-180 s	1.88	–
-122 s	–	1.77
-119 s	1.84	–
-61 s	–	1.7
-59 s	1.96	–
-11 min	1.68	1.81
-8 min	1.64	–
-7 min	–	1.7
-3 min	–	1.79
-0.4831 h	–	1.29
-0.4663 h	–	1.4
-0.4502 h	–	1.63
-0.4157 h	–	1.7
-0.3827 h	–	1.77
-0.3489 h	–	1.79
-0.316 h	–	1.77
-0.2823 h	–	1.86
-0.2493 h	–	1.45
-0.2413 h	0.701	–
-0.2343 h	1.27	–
-0.224 h	1.59	–
-0.2163 h	–	1.86
-0.2158 h	1.57	–
-0.2001 h	1.62	–
-0.1659 h	1.79	–
-0.1496 h	–	1.7
-0.1491 h	1.72	–
-0.1161 h	1.84	–
-0.1003 h	1.79	–
-0 s	–	1.57
